Series [1] has as its target T1, Mitogen-activated protein kinase 9 (Homo sapiens, UniProt P45984). Briefly: Inhibition of c-Jun N-terminal kinase 2-alpha 1.
Target sequence in this assay (P45984 whole entry): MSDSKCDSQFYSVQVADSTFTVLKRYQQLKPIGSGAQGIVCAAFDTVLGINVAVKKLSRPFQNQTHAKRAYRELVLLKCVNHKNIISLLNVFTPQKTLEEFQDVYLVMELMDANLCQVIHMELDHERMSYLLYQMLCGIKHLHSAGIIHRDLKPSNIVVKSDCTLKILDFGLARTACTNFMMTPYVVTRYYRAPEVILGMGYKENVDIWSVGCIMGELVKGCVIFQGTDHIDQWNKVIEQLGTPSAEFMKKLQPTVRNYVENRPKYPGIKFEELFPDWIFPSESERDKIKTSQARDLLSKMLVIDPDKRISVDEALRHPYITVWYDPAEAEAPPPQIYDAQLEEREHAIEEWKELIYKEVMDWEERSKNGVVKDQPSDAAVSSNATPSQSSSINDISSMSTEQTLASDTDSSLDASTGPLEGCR
Series [2] has as its target T2, MAP kinase p38 (Homo sapiens, UniProt O15264+Q15759+Q16539+P53778). In words: Inhibition of Mitogen-activated protein kinase p38. The series is classed as protein assay.
Series [3] deals with T3, RAF proto-oncogene serine/threonine-protein kinase (Homo sapiens, UniProt P04049). In words: Inhibition human c-Raf kinase at 1000 nM.
T3 sequence (P04049 whole entry): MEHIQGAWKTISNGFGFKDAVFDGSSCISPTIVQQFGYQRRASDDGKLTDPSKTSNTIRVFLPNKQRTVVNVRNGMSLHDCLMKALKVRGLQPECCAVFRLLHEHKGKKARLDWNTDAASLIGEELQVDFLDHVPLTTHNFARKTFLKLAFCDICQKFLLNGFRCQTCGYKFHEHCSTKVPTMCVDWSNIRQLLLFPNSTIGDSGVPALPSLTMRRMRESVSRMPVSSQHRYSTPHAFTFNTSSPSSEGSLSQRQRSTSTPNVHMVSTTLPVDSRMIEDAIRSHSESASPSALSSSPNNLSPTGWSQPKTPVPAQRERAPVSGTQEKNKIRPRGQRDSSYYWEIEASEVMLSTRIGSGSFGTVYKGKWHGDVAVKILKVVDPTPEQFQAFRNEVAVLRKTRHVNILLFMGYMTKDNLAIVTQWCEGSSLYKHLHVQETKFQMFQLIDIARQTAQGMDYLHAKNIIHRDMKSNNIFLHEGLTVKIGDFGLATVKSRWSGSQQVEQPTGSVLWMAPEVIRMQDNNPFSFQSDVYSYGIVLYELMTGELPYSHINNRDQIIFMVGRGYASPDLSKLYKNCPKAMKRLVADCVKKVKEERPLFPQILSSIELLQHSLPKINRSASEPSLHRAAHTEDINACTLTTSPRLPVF
Series [4] is described as follows: Bioavailability in rat. The class given is ADME, organism-based. As to conditions: in vivo. A digest of the protocol:
(§1)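 Male Sprague-Dawley rats, n = 3, dosed iv at 2 mg/kg or orally at 10 mg/kg. Mean plasma concentrations were followed over time. Pharmacokinetic parameters were derived from these plasma profiles.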

The species named for series [5] is Rattus norvegicus. Briefly: (§2) Clpl value in rat. The class given is ADME, organism-based. As to conditions: in vivo. A digest of the protocol: as §1
Series [6] has as its target T3, RAF proto-oncogene serine/threonine-protein kinase. Briefly: Inhibition of human c-Raf kinase.
Series [7] deals with Rattus norvegicus. In words: (§3) Intravenous half life in rat was determined. As to conditions: in vivo. The series is classed as ADME, organism-based. A digest of the protocol: as §1
Series [8] has as its target T2, MAP kinase p38. In words: Inhibition of LPS-induced release of Tumor necrosis factor-alpha (TNF-alpha) from human whole blood. The series is classed as functional, tissue-based.
The species named for series [9] is Rattus norvegicus. Briefly: (§4) Vd sss value in rat. The class given is ADME, organism-based. The conditions noted are these: in vivo. A digest of the protocol:
as §1

Series [10] has as its target T2, MAP kinase p38. Briefly: Inhibitory activity against Mitogen-activated protein kinase p38 (MAP kinase). The class given is protein assay.
Series [11] has as its target T3, RAF proto-oncogene serine/threonine-protein kinase. In words: Inhibitory activity against recombinant human RAF proto-oncogene serine/threonine-protein kinase.
Series [12] in a line: Oral maximum concentration in rat. The series is classed as ADME, organism-based. The arrangement: route oral. As to conditions: in vivo. A digest of the protocol:
as §1

Series [13] is described as follows: as §2. The series is classed as ADME, organism-based. As to conditions: plasma, read-out: Clpl. A digest of the protocol:
as §1

The nature of series [14]: Intravenous half life in rat. The series is classed as ADME, organism-based. As to conditions: in vivo. A digest of the protocol: as §1
The nature of series [15]: as §4. The class given is ADME, organism-based. As to conditions: in vivo, read-out: Vdss. A digest of the protocol:
as §1

Series [16] deals with cAMP-dependent protein kinase (PKA) (Homo sapiens, UniProt P22694+P17612+P22612). In words: Inhibition of Protein kinase A. The series is classed as protein assay. A digest of the protocol: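 PKA was run at room temperature with 10 µM [33P]ATP and 10 µM kemptide substrate, under the supplier's conditions. The reaction was stopped with 75 mM phosphoric acid. Product was captured on phosphocellulose filters, washed with phosphoric acid and counted by scintillation.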

Series [17] addresses Dual specificity mitogen-activated protein kinase kinase; MEK1/2 (Homo sapiens, UniProt P36507+Q02750). Briefly: Inhibition of MEK-1, Mitogen activated protein kinase kinase 1. The series is classed as protein assay.
Series [18] is described as follows: as §3. The series is classed as ADME, organism-based. The conditions noted are these: in vivo. A digest of the protocol:
as §1

Series [19] deals with Protein kinase C (PKC). In words: Inhibition of Protein kinase C. The class given is protein assay. A digest of the protocol:
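PKC (isozyme mix) was run at room temperature with 10 µM [33P]ATP and 70 µg/mL myelin basic protein substrate, under the supplier's conditions. Stopped with EDTA/pyrophosphate, filter-captured and counted by scintillation.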

The target in series [20] is T1, Mitogen-activated protein kinase 9. In words: Inhibition of c-Jun N-terminal kinase 2-alpha 2.
Target sequence in this assay (P45984 whole entry): as the sequence (P45984 whole entry) above
For series [21] the target is unchanged. Briefly: Inhibition of c-Jun N-terminal kinase 2-alpha 1 at 40000 nM.
Target sequence in this assay (P45984 whole entry, looked up): as the sequence (P45984 whole entry) above
Series [22] deals with T3, RAF proto-oncogene serine/threonine-protein kinase. In words: Inhibition of human RAF kinase at 5000 nM.

A word on the IC50: it is the concentration that inhibits the measured activity by half. The term inhibition denotes the percentage by which the read-out fell short of the control. Low values mean little suppression, high ones strong suppression. For the compound `COc1ccc(CNc2nccc(-c3[nH]c(C4CCNCC4)nc3-c3cccc(C(F)(F)F)c3)n2)cc1`, the IC50 in series [1] is 735 nM; in [2] it was 7.6 nM. The compound also displayed an inhibition in series [3] of 66%.

As a reminder, the bioavailability is the share of a dose that reaches the circulation, judged against a reference dose that is usually intravenous. Broadly, the Vdss is the apparent volume that relates the amount in the body to the concentration in plasma or blood. On to `C[C@H](Nc1nccc(-c2[nH]c(C3CCNCC3)nc2-c2cccc(C(F)(F)F)c2)n1)c1ccccc1`, for which the bioavailability in series [4] is 0%. The same compound displayed a Clpl in series [5] of 146 mL/min/kg. Moreover, the IC50 in series [6] is 3500 nM; in [1] it was 1750 nM; in [8] it was 6 nM; in series [2], 0.75 nM. The compound further displayed a T1/2 in [7] of 1 min. This compound came in with a Vdss in [9] of 6.5 L/kg.

On to `Nc1nccc(-c2[nH]c(-c3ccccc3)nc2-c2ccccc2)n1`, for which the IC50 in series [10] is 57 nM; in [1], 180 nM; in [11], 750 nM.

With `COc1ccc(-c2nc(-c3ccccc3)[nH]c2-c2ccncc2)cc1`, the IC50 in [10] was determined as 300 nM; in [11], 950 nM.

On to `FC(F)(F)c1cccc(-c2nc(-c3ccccc3)[nH]c2-c2ccncc2)c1`, for which the IC50 in series [6] is 2600 nM; in [1], 910 nM; in series [2], 86 nM.

In the case of `CNc1nccc(-c2[nH]c(-c3ccccc3)nc2-c2ccccc2)n1`, the IC50 came out at 120 nM in series [10], 175 nM in [1] and 2100 nM in series [11].

`COC(=O)c1ccc(-c2[nH]c(-c3ccccc3)nc2-c2ccncc2)cc1`: the IC50 in [6] is 320 nM; in [2], above 10000 nM.

Regarding `c1ccc(-c2nc(-c3ccncc3)c(-c3ccc(C4CCCCC4)cc3)[nH]2)cc1`, the values for the IC50 in [10] and in series [11] were above 10000 nM and 570 nM, respectively.

`Clc1ccc(-c2[nH]c(-c3ccccc3)nc2-c2ccncc2)cc1Cl`: the results for the concentration for half-maximal inhibition (IC50) in series [10] and in series [11] were 28 nM and 20 nM, respectively.

`Clc1ccccc1-c1nc(-c2ccccc2)[nH]c1-c1ccncc1`: the IC50 in [10] turned out to be 150 nM; in series [11], 610 nM.

In the case of `c1ccc(-c2nc(-c3ccccc3)c(-c3ccncc3)[nH]2)cc1`, the IC50 in series [10] was 180 nM; in series [1], 130 nM; in series [11], 380 nM.

As for `Fc1cccc(-c2[nH]c(-c3ccccc3)nc2-c2ccncc2)c1`, the concentration for half-maximal inhibition (IC50) in [10] worked out at 495 nM; in [11] it was 3000 nM.

For orientation: Cmax means the maximum level reached in the sampled fluid or tissue. Broadly, the half-life is how long it takes for the measured level to halve. Compound `C[C@H](Nc1nccc(-c2c(-c3cccc(C(F)(F)F)c3)nc(C3CCNCC3)n2C)n1)c1ccccc1` yielded a Cmax in series [12] of 780 nM. In series [4], this compound came in with a bioavailability of 64%. In addition, the clearance in series [13] came out at 38.3 mL/min/kg. The compound also showed a half-life in series [14] of 4.9 h. Further, in series [15], the Vd was 12.7 L/kg.

`Fc1ccc(-c2[nH]c(C3CCCCC3)nc2-c2ccncc2)cc1`: the IC50 in series [10] was determined as 70 nM; in series [1] it was 29 nM; in [11] it was 135 nM.

Compound `C[C@H](Nc1cc(-c2c(-c3cccc(C(F)(F)F)c3)nc(C3CCNCC3)n2C)ccn1)c1ccccc1` gave a Cmax in series [12] of 390 nM. Moreover, the bioavailability in [4] came to 85%. Besides, the 50% inhibitory concentration (IC50) was above 1500 nM in [16]; 810 nM in series [6]; above 10000 nM in [17]; 1170 nM in series [1]; above 1500 nM in series [19]; 2200 nM in series [20]. In addition, the clearance in series [13] was 63 mL/min/kg. This compound also had a half-life in series [18] of 2.85 h. For the same compound, the Vd in series [15] amounted to 12.3 L/kg.

As for `Fc1ccc(-c2[nH]c(C3CCNCC3)nc2-c2ccncc2)cc1`, the IC50 in series [10] was 9 nM; in series [1] it was 210 nM; in [11] it was 80 nM.

Take `Fc1ccc(-c2[nH]c(C3CCCNC3)nc2-c2ccncc2)cc1` (stereo unspecified): the IC50 was 140 nM in series [1] and 110 nM in series [11].

Consider `Oc1cccc(-c2nc(-c3ccccc3)[nH]c2-c2ccncc2)c1`, for which the IC50 in series [10] was determined as 140 nM; in series [11], 23 nM.

For the compound `N#Cc1ccc(-c2[nH]c(-c3ccccc3)nc2-c2ccncc2)cc1`, the IC50 is 970 nM in [10] and 86 nM in [11].

With `FC(F)(F)c1ccc(-c2[nH]c(-c3ccccc3)nc2-c2ccncc2)cc1`, the values for the IC50 in [10] and in series [11] were 200 nM and 1400 nM, respectively.

The compound `Nc1nccc(-c2[nH]c(C3CCNCC3)nc2-c2cccc(C(F)(F)F)c2)n1` returned a bioavailability in series [4] of 0%. The clearance in [13] stood at 167 mL/min/kg. In series [18], this compound showed a half-life of 0.132 h. Moreover, the results for the IC50 in series [1] and in series [2] were 3300 nM and 7 nM, respectively. Also, in series [15], the Vd stood at 1.23 L/kg. In [3], this compound displayed an inhibition of 36%.

`COc1cccc(-c2[nH]c(-c3ccccc3)nc2-c2ccncc2)c1`: the results for the half-maximal inhibitory concentration (IC50) in [10] and in series [11] were 550 nM and 210 nM, respectively.

Regarding `Clc1cc(Cl)cc(-c2[nH]c(-c3ccccc3)nc2-c2ccncc2)c1`, the values for the IC50 in series [10] and in series [11] were 137 nM and 1600 nM, respectively.

`C[C@@H](Nc1nccc(-c2[nH]c(C3CCNCC3)nc2-c2cccc(C(F)(F)F)c2)n1)c1ccccc1`: the IC50 in series [10] came out at 0.97 nM; in series [1], 295 nM; in [8] it was 0.4 nM; in [11], 4500 nM.

Consider `CC(C)c1ccc(-c2[nH]c(-c3ccccc3)nc2-c2ccncc2)cc1`, for which the concentration for half-maximal inhibition (IC50) in series [10] was 2100 nM; in series [11], above 10000 nM.

As for `c1ccc(-c2ccc(-c3[nH]c(-c4ccccc4)nc3-c3ccncc3)cc2)cc1`, the IC50 was determined as 1000 nM in series [10] and 2500 nM in series [11].

With `Clc1cccc(-c2nc(-c3ccccc3)[nH]c2-c2ccncc2)c1`, the half-maximal inhibitory concentration (IC50) in series [10] was 130 nM; in series [11], 90 nM.

On to `Oc1ccc(-c2[nH]c(-c3ccccc3)nc2-c2ccncc2)cc1`, for which the IC50 in series [10] stood at 1400 nM; in series [11], 390 nM.

As for `Clc1ccc(-c2nc(-c3ccccc3)[nH]c2-c2ccncc2)cc1`, the IC50 in [10] was 48 nM; in series [11] it was 56 nM.

Consider `COc1ccc(CNc2nccc(-c3[nH]c(-c4ccccc4)nc3-c3ccccc3)n2)cc1`, for which the IC50 is 38 nM in [10], 98 nM in series [1] and 1000 nM in series [11].

Consider `c1ccc(-c2nc(-c3ccccc3)c(-c3ccncn3)[nH]2)cc1`, for which the IC50 in series [10] turned out to be 700 nM; in [1] it was 1420 nM; in series [11], 5000 nM.

Regarding `Fc1ccc(-c2nc[nH]c2-c2ccncc2)cc1`, the IC50 turned out to be 170 nM in [10], 195 nM in series [1] and 1300 nM in series [11].

In the case of `C[C@H](Nc1nccc(-c2nc(C3CCNCC3)n(C)c2-c2cccc(C(F)(F)F)c2)n1)c1ccccc1`, the inhibition in [21] was 37%; in [22], 26%.

Values taken from ChEMBL document CHEMBL1132637, “Design and synthesis of potent, selective, and orally bioavailable tetrasubstituted imidazole inhibitors of p38 mitogen-activated protein kinase” (J Med Chem, 1999).
